Reference: article PMC3039817 (British Journal of Cancer, 2010)

Assays:
[1] = target: FGFR3 (Homo sapiens, UniProt P22607); assay: FGFR3 phosphorylation in RT112 cells; type: cell-based; conditions: 500 nM, 0–24 h
Procedure, shortened: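 RT112 cells were exposed to 500 nM test compound for 0–24 h and lysed in RIPAE buffer, cleared at 12 700 × g, 4 °C. FGFR3 was immunoprecipitated with an extracellular-domain antibody. Blots were probed with anti-phosphotyrosine (4G10), then stripped (Tris pH 7.5/urea, 55 °C, 30 min) and reprobed for FGFR3. Detection was by chemiluminescence.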

[2] = system: phospho-ERK in 94-10 cells; assay: FGF2-induced and constitutive ERK phosphorylation in 94-10 cells; type: cell-based, human; conditions: 500 nM, pretreated 1 h, FGF2 5 ng ml–1 + heparin 10 μg ml–1, 15 min
Procedure, shortened: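 94-10 cells (FGFR1-expressing) were pretreated 1 h with or without 500 nM test compound. They were then stimulated 15 min with heparin (10 μg ml–1) with or without FGF2 (5 ng ml–1). Lysis was in RIPAE buffer (Triton X-100, EDTA, SDS, deoxycholate, glycerol, protease inhibitors in PBS), cleared at 12 700 × g, 4 °C. Protein was measured by BCA, immunoblotted for phospho-ERK, reprobed for tubulin and detected by chemiluminescence.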

[3] = system: RT112 cells; assay: Cell cycle distribution by flow cytometry; type: cell-based, human; conditions: 500 nM, 24-h exposure
Procedure, shortened: (§1)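 Cells grown in standard medium at 37 °C, 5% CO2, then exposed to 500 nM test compound or DMSO for 24 h. Harvested cells were fixed overnight in 70% ethanol at 4 °C and rehydrated in PBS pH 7.4. They were then pelleted, stained with propidium iodide/RNase in the dark at 37 °C for 30 min, and analysed by flow cytometry. Three independent experiments; ANOVA.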

[4] = system: RT4 cells; assay: Cell cycle distribution by flow cytometry; type: cell-based, human; conditions: 500 nM, 24-h exposure
Procedure, shortened: as §1

[5] = system: MGH-U3 cells; assay: Cell cycle distribution by flow cytometry; type: cell-based, human; conditions: 500 nM, 24-h exposure
Procedure, shortened: as §1

[6] = system: 97-7 cells; assay: Cell cycle distribution by flow cytometry; type: cell-based, human; conditions: 500 nM, 24-h exposure
Procedure, shortened: as §1

[7] = system: SW780 cells; assay: Cell cycle distribution by flow cytometry; type: cell-based, human; conditions: 500 nM, 24-h exposure
Procedure, shortened: as §1

[8] = Toxicity in treated xenograft-bearing animals; type: in vivo, Balb/c immunodeficient nude mice; conditions: nude mice, 20 mg kg–1 per day i.p.
Procedure, shortened: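 Male Balb/c nude mice aged 6–8 weeks carried flank trocar implants of ~2 mm3 MGH-U3, SW780 or RT112 tumour fragments. At mean 32 mm3, mice were randomised into groups of eight (untreated control or treated). Dosing was 20 mg kg−1 per day i.p. on days 0–3, plus days 6–9 for MGH-U3. Tumours were measured by caliper.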

Sequence of FGFR3 (P22607 397-758 limits assumed): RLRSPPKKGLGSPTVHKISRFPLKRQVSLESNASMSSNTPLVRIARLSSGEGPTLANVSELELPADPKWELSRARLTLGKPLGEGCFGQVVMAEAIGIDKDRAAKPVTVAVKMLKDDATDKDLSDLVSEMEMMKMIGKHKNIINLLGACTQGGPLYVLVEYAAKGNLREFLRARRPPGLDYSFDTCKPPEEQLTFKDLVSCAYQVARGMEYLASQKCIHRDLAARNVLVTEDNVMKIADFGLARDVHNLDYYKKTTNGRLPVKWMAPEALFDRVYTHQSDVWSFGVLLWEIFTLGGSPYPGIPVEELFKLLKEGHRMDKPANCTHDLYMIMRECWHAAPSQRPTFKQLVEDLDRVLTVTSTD

## CCN(CC)CCCCNc1ncc2cc(-c3cc(OC)cc(OC)c3)c(NC(=O)NC(C)(C)C)nc2n1 [PD173074, 1-tert-butyl-3-[6-(3,5-dimethoxy-phenyl)-2-(4-diethylamino-butylamino)-pyrido[2,3-d]pyrimidin-7-yl]-urea]
[1]
  FGFR3 phosphorylation, time-course: rapid and sustained inactivation of FGFR3
[2]
  FGF-induced and constitutive ERK phosphorylation: block both FGF-induced and constitutive ERK phosphorylation
[3]
  cell cycle distribution: significant increase in the proportion of cells in G1
[4]
  cell cycle distribution: significant increase in the proportion of cells in G1
[5]
  cell cycle distribution: significant increase in the proportion of cells in G1
[6]
  cell cycle distribution: significant increase in the proportion of cells in G1
[7]
  cell cycle distribution: no significant change in cell cycle distribution
[8]
  toxicity in treated animals: No evidence of significant toxicity

## CN1CCN(c2ccc3nc(-c4c(N)c5c(F)cccc5[nH]c4=O)[nH]c3c2)CC1 [TKI-258]
[3]
  cell cycle distribution: significant increase in the proportion of cells in G1
[4]
  cell cycle distribution: significant increase in the proportion of cells in G1
[5]
  cell cycle distribution: significant increase in the proportion of cells in G1
[6]
  cell cycle distribution: significant increase in the proportion of cells in G1
[7]
  cell cycle distribution: no significant change in cell cycle distribution
